Laboratory results taken from ChEMBL document CHEMBL3994572, “Antiviral Triterpenes from the Twigs and Leaves of Lyonia ovalifolia” (J Nat Prod, 2016).

Assays:
Coxsackievirus B3 = experiment: Antiviral activity against Coxsackievirus B3 infected in African green monkey Vero cells assessed as inhibition of virus-induced cytopathic effect; format: functional; details: Enterovirus B
Outline: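 Vero monolayers were infected with Cox B3 at 100 TCID50 and allowed 2 h adsorption at 37 °C. They were then washed with PBS and kept at 37 °C in MEM with 2% FBS, with or without graded concentrations of test compounds. Read-out was CPE.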

Human alphaherpesvirus 1 = experiment: Antiviral activity against Herpes simplex virus-1 F VR 733 infected in African green monkey Vero cells assessed as inhibition of virus-induced cytopathic effect; format: functional; details: Human alphaherpesvirus 1, Strain F ATCC VR 733, Vero
Outline: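 Vero cells (2.5 × 10^4/well) were seeded for 24 h, then the medium was removed. Cells were infected with HSV-1 at 100 TCID50 for 2 h, then given graded compound concentrations. Incubation continued until control CPE reached 4+. Runs were in triplicate, repeated at least three times. IC50 is the minimal concentration inhibiting 50% of CPE, by Reed and Muench.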

[1] = Selectivity index, ratio of TC50 for African green monkey Vero cells to IC50 for Herpes simplex virus-1 F VR 733 infected in African green monkey Vero cells; format: toxicity; details: read-out: Selectivity Index
Outline: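 Vero cells (2.5 × 10^4/well) seeded 24 h, medium removed, infected with HSV-1 at 100 TCID50 for 2 h, then graded compound concentrations added until control CPE reached 4+. IC50 = minimal concentration inhibiting 50% CPE (Reed and Muench); triplicate, at least three separate experiments. […] SI = TC50/IC50.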

[2] = Cytotoxicity against African green monkey Vero cells assessed as growth inhibition after 48 hrs; format: cell-based; details: chlorocebus sabaeus, read-out: TC50
Outline: (§1)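 Vero or MDCK cells (2.5 × 10^4/well) were seeded for 24 h, then exposed to graded compound concentrations. After 48 h at 37 °C and 5% CO2, cytotoxicity was scored by CPE. TC50 was calculated by Reed and Muench analysis.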

Influenza A virus = experiment: Antiviral activity against Influenza A virus A/95-359 infected in MDCK cells assessed as inhibition of virus-induced cytopathic effect; format: functional, cell-based; details: A/95-359, MDCK
Outline: (§2)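 MDCK cells (2.5 × 10^4/well) seeded 24 h, PBS-washed, infected with influenza A/95-359 at 100 TCID50 for 2 h, then exposed to graded compound concentrations until control CPE reached 4+. IC50 = minimal concentration inhibiting 50% of CPE (Reed and Muench); triplicate, at least three separate experiments. […] SI = TC50/IC50.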

[3] = Selectivity index, ratio of TC50 for African green monkey Vero cells to IC50 for Coxsackievirus B3 infected in African green monkey Vero cells; format: toxicity; details: read-out: Selectivity Index
Outline: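 Vero monolayers infected with 100 TCID50 Coxsackie B3 virus, 2 h adsorption at 37 °C, PBS-washed, then held in MEM plus 2% FBS at 37 °C with graded compound concentrations. […] SI = TC50/IC50.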

[4] = Cytotoxicity against MDCK cells assessed as growth inhibition after 48 hrs; format: cell-based, Canis lupus familiaris; details: dog, read-out: TC50; outline: as §1
[5] = Selectivity index, ratio of TC50 for MDCK cells to IC50 for Influenza A virus (A/95-359) infected in MDCK cells; format: toxicity, cell-based; details: dog, read-out: Selectivity Index; outline: as §2

| SMILES | IC50 (Coxsackievirus B3) [µM] | IC50 (Human alphaherpesvirus 1) [µM] | selectivity ratio [1] | CC50 at 48 h [2] [µM] | IC50 (Influenza A virus) [µM] | selectivity ratio [3] | CC50 at 48 h [4] [µM] | selectivity ratio [5] |
| --- | --- | --- | --- | --- | --- | --- | --- | --- |
| CC(=O)OC[C@H]1O[C@@H](O[C@@H]2CC=C3C[C@H]4CC[C@]5(C)[C@@H]([C@H](C)CC[C@H](O[C@@H]6OC[C@H](O)[C@H](O)[C@H]6O)C(C)(C)O)CC[C@@]5(C(=O)O)[C@@H]4CC[C@H]3C2(C)C)[C@H](O)[C@@H](O)[C@@H]1O | ≥ 33.3 | 19.3 | > 5.2 | > 100 | > 33.3 | – | – | – |
| NC(=O)c1ncn([C@@H]2O[C@H](CO)[C@@H](O)[C@H]2O)n1 [RIBAVIRIN] | 292 | – | – | – | 1.3 | 6.8 | 1160 | 895 |
| C[C@H](CC[C@H](O)C(C)(C)O)[C@H]1CC[C@@]2(C(=O)O)[C@@H]3CC[C@@H]4C(=CC[C@@H](O)C4(C)C)C[C@H]3CC[C@]12C | ≥ 33.3 | ≥ 33.3 | – | – | 25.9 | – | > 100 | > 3.9 |
| C[C@H](CC[C@H](O[C@@H]1O[C@H](CO)[C@@H](O)[C@H](O)[C@H]1O)C(C)(C)O)[C@H]1CC[C@@]2(C(=O)O)[C@@H]3CC[C@@H]4C(=CC[C@@H](O[C@@H]5O[C@H](CO)[C@@H](O)[C@H](O)[C@H]5O)C4(C)C)C[C@H]3CC[C@]12C | ≥ 33.3 | ≥ 33.3 | – | – | 33.3 | – | > 100 | > 3 |
| C[C@H](CC[C@H](O[C@@H]1OC[C@H](O)[C@H](O)[C@H]1O)C(C)(C)O)[C@H]1CC[C@@]2(C(=O)O)[C@@H]3CCC4=C(CC[C@@H](O[C@H]5OC[C@@H](O)[C@@H](O)[C@@H]5O)C4(C)C)C[C@H]3CC[C@]12C | ≥ 33.3 | ≥ 33.3 | – | – | > 33.3 | – | – | – |
| CC(=O)OC[C@H]1O[C@@H](O[C@@H]2CCC3=C(CC[C@@H]4[C@H](CC[C@]5(C)[C@@H]([C@H](C)CC[C@H](O[C@@H]6OC[C@H](O)[C@H](O)[C@H]6O)C(C)(C)O)CC[C@@]45C(=O)O)C3)C2(C)C)[C@H](O)[C@@H](O)[C@@H]1O | ≥ 33.3 | ≥ 33.3 | – | – | > 33.3 | – | – | – |
| CCOC(=O)C1=C[C@@H](OC(CC)CC)[C@H](NC(C)=O)[C@@H](N)C1 [OSELTAMIVIR] | – | – | – | – | 1.7 | – | – | 741 |
| C[C@H](CC[C@H](O)C(C)(C)O)[C@H]1CC[C@@]2(C(=O)O)C3=C(CC[C@]12C)[C@@]1(C)CC[C@@H](O[C@@H]2O[C@H](CO)[C@@H](O)[C@H](O)[C@H]2O)C(C)(C)[C@@H]1CC3 | ≥ 33.3 | ≥ 33.3 | – | – | > 33.3 | – | – | – |
| Nc1nc2c(ncn2COCCO)c(=O)[nH]1 [ACYCLOVIR] | – | 0.41 | > 244 | > 100 | – | – | – | – |
| C[C@H](CC[C@H](O[C@H]1O[C@@H](CO)[C@H](O)[C@@H](O)[C@@H]1O)C(C)(C)O)[C@H]1CC[C@@]2(C(=O)O)C3=C(CC[C@]12C)[C@@]1(C)CC[C@@H](O[C@@H]2O[C@H](CO)[C@@H](O)[C@H](O)[C@H]2O)C(C)(C)[C@@H]1CC3 | ≥ 33.3 | ≥ 33.3 | – | – | > 33.3 | – | – | – |
| C[C@H]1[C@H](C)CC[C@@]23CC[C@@]4(C)[C@@]5(C)[C@H](C[C@@H](O)[C@]4(OC2=O)[C@H]13)[C@@]1(C)C[C@@H](O)[C@@H](O)[C@](C)(CO)[C@@H]1C[C@@H]5O | ≥ 33.3 | ≥ 33.3 | – | – | > 33.3 | – | – | – |
| C[C@H](CC[C@H](O[C@@H]1OC[C@H](O)[C@H](O)[C@H]1O)C(C)(C)O)[C@H]1CC[C@@]2(C(=O)O)[C@@H]3CC[C@H]4C(=CC[C@@H](O[C@@H]5OC[C@H](O)[C@H](O)[C@H]5O)C4(C)C)C[C@H]3CC[C@]12C | ≥ 33.3 | ≥ 33.3 | – | – | > 33.3 | – | – | – |
| C[C@H](CCC(=O)C(C)(C)O)[C@H]1CC[C@@]2(C(=O)O)[C@@H]3CCC4=C(CC[C@@H](O[C@@H]5O[C@H](CO)[C@@H](O)[C@H](O)[C@H]5O)C4(C)C)C[C@H]3CC[C@]12C | 11.1 | 11.1 | 2.1 | 23.1 | > 11.1 | 2.1 | 33.3 | – |
| CC(=O)OC[C@H]1O[C@@H](O[C@@H]2CCC3=C(CC[C@@H]4[C@H](CC[C@]5(C)[C@@H]([C@H](C)CC[C@H](O)C(C)(C)O)CC[C@@]45C(=O)O)C3)C2(C)C)[C@H](O)[C@@H](O)[C@@H]1O | ≥ 33.3 | ≥ 33.3 | – | – | > 11.1 | – | 48.1 | – |
| C[C@H](CC[C@H](O[C@@H]1OC[C@H](O)[C@H](O)[C@H]1O)C(C)(C)O)[C@H]1CC[C@@]2(C(=O)O)[C@@H]3CCC4=C(CC[C@@H](O[C@@H]5O[C@H](CO)[C@@H](O)[C@H](O)[C@H]5O)C4(C)C)C[C@H]3CC[C@]12C | ≥ 33.3 | ≥ 33.3 | – | – | > 33.3 | – | – | – |
| C[C@H](CC[C@H](O[C@@H]1OC[C@H](O)[C@H](O)[C@H]1O)C(C)(C)O)[C@H]1CC[C@@]2(C(=O)O)C3=C(CC[C@]12C)[C@@]1(C)CC[C@@H](O[C@@H]2OC[C@H](O)[C@H](O)[C@H]2O)C(C)(C)[C@@H]1CC3 | ≥ 33.3 | ≥ 33.3 | – | – | > 33.3 | – | – | – |
| C[C@H](CC[C@H](O[C@@H]1OC[C@H](O)[C@H](O)[C@H]1O)C(C)(C)O)[C@H]1CC[C@@]2(C(=O)O)C3=C(CC[C@]12C)[C@@]1(C)CC[C@@H](O[C@@H]2O[C@H](CO)[C@@H](O)[C@H](O)[C@H]2O)C(C)(C)[C@@H]1CC3 | ≥ 33.3 | ≥ 33.3 | – | – | > 33.3 | – | – | – |
| C[C@H]1[C@H](C)CC[C@@]23CC[C@]4(C)[C@](OC2=O)([C@H](O)C[C@@H]2[C@@]5(C)C[C@@H](O)[C@@H](O)C(CO)(CO)[C@@H]5CC[C@]24C)[C@H]13 | ≥ 33.3 | ≥ 33.3 | – | – | > 33.3 | – | – | – |
| CC(=O)OC[C@H]1O[C@@H](O[C@@H]2CC=C3C[C@H]4CC[C@]5(C)[C@@H]([C@H](C)CC[C@H](O)C(C)(C)O)CC[C@@]5(C(=O)O)[C@@H]4CC[C@@H]3C2(C)C)[C@H](O)[C@@H](O)[C@@H]1O | ≥ 33.3 | ≥ 33.3 | – | – | > 33.3 | – | – | – |
| C[C@H](CC[C@H](O[C@@H]1OC[C@H](O)[C@H](O)[C@H]1O)C(C)(C)O)[C@H]1CC[C@@]2(C(=O)O)[C@@H]3CC[C@H]4C(=CC[C@@H](O[C@@H]5O[C@H](CO)[C@@H](O)[C@H](O)[C@H]5O)C4(C)C)C[C@H]3CC[C@]12C | ≥ 33.3 | ≥ 33.3 | – | – | > 33.3 | – | – | – |
| CC(=O)OC[C@H]1O[C@@H](O[C@@H]2CC[C@]3(C)C4=C(CC[C@H]3C2(C)C)[C@]2(C(=O)O)CC[C@H]([C@H](C)CC[C@H](O[C@@H]3OC[C@H](O)[C@H](O)[C@H]3O)C(C)(C)O)[C@@]2(C)CC4)[C@H](O)[C@@H](O)[C@@H]1O | ≥ 33.3 | 14.3 | > 7 | > 100 | 33.3 | – | 57.7 | 1.7 |
| Cc1cc(CCCOc2c(C)cc(-c3noc(C(F)(F)F)n3)cc2C)on1 [PLECONARIL] | 0.001 | – | – | 15.4 | – | 15400 | – | – |
| C[C@H](CC[C@H](O[C@@H]1O[C@H](CO)[C@@H](O)[C@H](O)[C@H]1O)C(C)(C)O)[C@H]1CC[C@@]2(C(=O)O)C3=C(CC[C@]12C)[C@@]1(C)CC[C@@H](O)C(C)(C)[C@@H]1CC3 | ≥ 33.3 | 23.1 | 2.5 | 57.7 | > 33.3 | – | – | – |
| C[C@H](CC[C@H](O)C(C)(C)O)[C@H]1CC[C@@]2(C(=O)O)[C@@H]3CCC4=C(CC[C@@H](O[C@@H]5O[C@H](CO)[C@@H](O)[C@H](O)[C@H]5O)C4(C)C)C[C@H]3CC[C@]12C | ≥ 33.3 | ≥ 33.3 | – | – | 33.3 | – | 100 | 3 |
